Assay results taken from ChEMBL document CHEMBL1151869, “Discovery of novel 3,6-disubstituted 2-pyridinecarboxamide derivatives as GK activators” (Bioorg Med Chem Lett, 2009).
Activity calls are given as the source filed them. The calls are words filed in the database; no cut-off is given here.

Key:
Hexokinase-4 = biological target: T1, Hexokinase-4 (Homo sapiens, UniProt P35557); assay: Activation of glucokinase
T1 sequence (P35557 whole entry): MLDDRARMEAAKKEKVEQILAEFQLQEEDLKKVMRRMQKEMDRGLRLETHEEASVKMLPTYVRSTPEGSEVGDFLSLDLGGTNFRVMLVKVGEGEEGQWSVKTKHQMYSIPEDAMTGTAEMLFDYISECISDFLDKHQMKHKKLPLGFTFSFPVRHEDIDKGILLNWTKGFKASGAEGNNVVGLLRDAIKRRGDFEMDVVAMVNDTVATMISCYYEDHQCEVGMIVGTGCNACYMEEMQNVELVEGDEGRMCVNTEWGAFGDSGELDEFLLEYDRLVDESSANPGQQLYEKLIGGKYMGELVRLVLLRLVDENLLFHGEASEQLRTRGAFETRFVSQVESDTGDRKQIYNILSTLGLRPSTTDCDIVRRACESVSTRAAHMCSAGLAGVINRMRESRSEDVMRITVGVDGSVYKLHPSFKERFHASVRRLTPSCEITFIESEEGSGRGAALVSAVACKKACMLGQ

[1] = Hepatic availability in rat hepatocytes; assay type: ADME, cell-based, Hepatocyte
[2] = AUC (0 to infinity) in rat at 1 mg/kg, iv; assay type: ADME, organism-based; set-up: dose 1 mg/kg, route intravenous, time infinity; details: plasma
[3] = Half life in rat at 1 mg/kg, iv; assay type: ADME, organism-based; set-up: dose 1 mg/kg, route intravenous; details: in vivo
[4] = Plasma clearance in rat at 1 mg/kg, iv; assay type: ADME, organism-based; set-up: dose 1 mg/kg, route intravenous
[5] = Volume of distribution at steady state in rat at 1 mg/kg, iv; assay type: ADME, organism-based; set-up: dose 1 mg/kg, route intravenous; details: in vivo, read-out: Vdss
[6] = AUC (0 to infinity) in rat at 3 mg/kg, po; assay type: ADME, organism-based; set-up: dose 3 mg/kg, route oral, time infinity; details: plasma
[7] = Oral bioavailability in rat at 3 mg/kg, po; assay type: ADME, organism-based; details: in vivo
Rattus norvegicus [8] = assay: Reduction in glucose AUC in overnight fasted Wistar rat at 30 mg/kg, po treated after 30 mins of glucose challenge measured after 3.5 hrs by oral glucose tolerance test; assay type: functional, organism-based; set-up: dose 30 mg/kg
In short: (§1)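 Nine-week-old male Wistar rats, fasted overnight, given oral dose (30 mpk) or vehicle (0.5% methylcellulose), then an oral glucose challenge (2 g/kg) 30 min later. Blood glucose read just before the challenge and at 30, 60, 90, 120, 150 and 210 min after; AUC taken from the glucose time course.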

Rattus norvegicus [9] = assay: Reduction in plasma glucose level in overnight fasted Wistar rat at 30 mg/kg, po treated after 30 mins of glucose challenge measured after 1 to 3 hrs by oral glucose tolerance test; assay type: functional, organism-based; set-up: dose 30 mg/kg; in short: as §1

EC50 (Hexokinase-4)	Compound	Fh [1]	also measured
100 nM	Cc1cccc(Sc2ccc(Sc3nnc[nH]3)nc2C(=O)Nc2nccs2)c1	69%	–
250 nM	Cc1csc(NC(=O)c2nc(Sc3nncn3C)ccc2Sc2ccc(F)cc2)n1	–	–
160 nM	O=C(Nc1nccs1)c1nc(Sc2nnc[nH]2)ccc1Sc1ccc(C(F)(F)F)cc1	–	–
120 nM	COc1ccc(Sc2ccc(Sc3nnc[nH]3)nc2C(=O)Nc2nccs2)cc1	35%	–
160 nM	COc1cccc(Sc2ccc(Sc3nnc[nH]3)nc2C(=O)Nc2nccs2)c1	–	–
–	O=C(Nc1nccs1)c1nc(Sc2nnc[nH]2)ccc1Sc1ccc(F)cc1	100%	AUC(0-inf) [2]: 4.9 µM·h; half-life [3]: 4 h; clearance [4]: 8.8 mL/min/kg; Vd [5]: 0.5 L/kg; AUC(0-inf) [6]: 3.3 µM·h; bioavailability [7]: 23%; Activity (Rattus norvegicus [8]): Active; Activity (Rattus norvegicus [9]): Active
120 nM	Cn1cnnc1Sc1ccc(Sc2ccc(F)cc2)c(C(=O)Nc2nccs2)n1	–	–

Compound	EC50 (Hexokinase-4)	Fh [1]	also measured
O=C(Nc1nccs1)c1nc(Sc2nnc[nH]2)ccc1Sc1cccc(F)c1	40 nM	89%	–
O=C(Nc1nccs1)c1nc(Sc2nnc[nH]2)ccc1Sc1ccccc1	38 nM	77%	–
O=C(Nc1nccs1)c1nc(Sc2nnc[nH]2)ccc1Sc1ccccc1F	57 nM	71%	–
Cc1csc(NC(=O)c2cc(Sc3nncn3C)ccc2Sc2ccc(F)cc2)n1	970 nM	–	–
